Legend:
Clostridioides difficile [1] = experiment: (§1) Antibacterial activity against Clostridium difficile R20291 assessed as inhibition of spore germination in presence of 6 mM taurocholate and 12 mM glycine measured every minute for 2 hrs by standard optical density assay; type: functional, organism-based
Procedure, shortened: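 IC50 was determined on R20291 spores across a range of compound concentrations in sodium phosphate medium with 6 mM taurocholate and 12 mM glycine. Germination was read as the decrease in absorbance at 580 nm.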

Clostridioides difficile [2] = experiment: as §1, with “germination by measuring heat activated spore germination levels at 125 uM” for “germination”, “assay relative to control” for “assay”; type: functional; design: scale not given: the % may be the effect or the level left
Procedure, shortened: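 R20291 spores were screened at a single 125 µM concentration, with germination followed as the fall in absorbance at 580 nm. Compounds not soluble at 125 µM by visual inspection were discarded. Inhibition is relative to untreated spore samples.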

Clostridioides difficile [3] = experiment: Potency index, ratio of IC50 for chenodeoxycholate to IC50 for test compound for inhibition of spore germination in Clostridium difficile R20291 in presence of 6 mM taurocholate and 12 mM glycine measured every minute for 2 hrs by standard optical density assay; type: functional
Clostridioides difficile [4] = experiment: Antibacterial activity against Clostridium difficile R20291 assessed as inhibition of spore germination in complex BHIS media containing 6 mM taurocholate measured every minute for 2 hrs by standard optical density assay; type: functional, organism-based
Procedure, shortened: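 IC50 was determined on R20291 spores across multiple compound concentrations in complex BHIS medium supplemented with 6 mM taurocholate. Germination was monitored as the decline in absorbance at 580 nm.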

SMILES	IC50 (Clostridioides difficile [1]) [µM]	Activity (Clostridioides difficile [2]) [%]	Ratio IC50 (Clostridioides difficile [3])	IC50 (Clostridioides difficile [4]) [µM]
C#CCNC(=O)CC[C@@H](C)[C@H]1CC[C@H]2[C@@H]3[C@H](O)C[C@@H]4C[C@H](O)CC[C@]4(C)[C@H]3C[C@H](O)[C@]12C	137	59		
C[C@H](CCC(=O)NCc1ccc(S(N)(=O)=O)cc1)[C@H]1CC[C@H]2[C@@H]3[C@H](O)C[C@@H]4C[C@H](O)CC[C@]4(C)[C@H]3C[C@H](O)[C@]12C		109		
C[C@H](CCC(=O)Nc1cccc(S(=O)(=O)O)c1)[C@H]1CC[C@H]2[C@@H]3[C@H](O)C[C@@H]4C[C@H](O)CC[C@]4(C)[C@H]3C[C@H](O)[C@]12C		102		
Cc1csc(NC(=O)CC[C@@H](C)[C@H]2CC[C@H]3[C@@H]4[C@H](O)C[C@@H]5C[C@H](O)CC[C@]5(C)[C@H]4C[C@H](O)[C@]23C)n1		84		
C[C@H](CCC(=O)Nc1ccc(NC(=O)OC(C)(C)C)cc1)[C@H]1CC[C@H]2[C@@H]3[C@H](O)C[C@@H]4C[C@H](O)CC[C@]4(C)[C@H]3C[C@H](O)[C@]12C		100		
COc1ccc(NC(=O)CC[C@@H](C)[C@H]2CC[C@H]3[C@@H]4[C@H](O)C[C@@H]5C[C@H](O)CC[C@]5(C)[C@H]4C[C@H](O)[C@]23C)c(OC)c1		93		
C[C@H](CCC(=O)NCc1ccc(N)cc1)[C@H]1CC[C@H]2[C@@H]3[C@H](O)C[C@@H]4C[C@H](O)CC[C@]4(C)[C@H]3C[C@H](O)[C@]12C		104		
C[C@H](CCC(=O)NCC1CC1)[C@H]1CC[C@H]2[C@@H]3[C@H](O)C[C@@H]4C[C@H](O)CC[C@]4(C)[C@H]3C[C@H](O)[C@]12C	24.3	15		
C[C@H](CCC(=O)Nc1cccc(C(N)=O)c1)[C@H]1CC[C@H]2[C@@H]3[C@H](O)C[C@@H]4C[C@H](O)CC[C@]4(C)[C@H]3C[C@H](O)[C@]12C		85		
C[C@H](CCC(=O)Nc1cccc(N)c1)[C@H]1CC[C@H]2[C@@H]3[C@H](O)C[C@@H]4C[C@H](O)CC[C@]4(C)[C@H]3C[C@H](O)[C@]12C.Cl	32	59		
Cc1cc(F)ccc1NC(=O)CC[C@@H](C)[C@H]1CC[C@H]2[C@@H]3[C@H](O)C[C@@H]4C[C@H](O)CC[C@]4(C)[C@H]3C[C@H](O)[C@]12C	24	37		
C[C@H](CCC(=O)NCc1ccccc1N)[C@H]1CC[C@H]2[C@@H]3[C@H](O)C[C@@H]4C[C@H](O)CC[C@]4(C)[C@H]3C[C@H](O)[C@]12C		95		
COc1ccc(CNC(=O)CC[C@@H](C)[C@H]2CC[C@H]3[C@@H]4[C@H](O)C[C@@H]5C[C@H](O)CC[C@]5(C)[C@H]4C[C@H](O)[C@]23C)c(OC)c1		85		
C[C@H](CCC(=O)NCc1ccc([N+](=O)[O-])cc1)[C@H]1CC[C@H]2[C@@H]3[C@H](O)C[C@@H]4C[C@H](O)CC[C@]4(C)[C@H]3C[C@H](O)[C@]12C		88		
C[C@H](CCC(=O)Nc1ccccc1)[C@H]1CC[C@H]2[C@@H]3[C@H](O)C[C@@H]4C[C@H](O)CC[C@]4(C)[C@H]3C[C@H](O)[C@]12C	1.8	3	>225	1.8
COc1cc(CNC(=O)CC[C@@H](C)[C@H]2CC[C@H]3[C@@H]4[C@H](O)C[C@@H]5C[C@H](O)CC[C@]5(C)[C@H]4C[C@H](O)[C@]23C)cc(OC)c1		99		
C[C@H](CCC(=O)Nc1cccc(NC(=O)OC(C)(C)C)c1)[C@H]1CC[C@H]2[C@@H]3[C@H](O)C[C@@H]4C[C@H](O)CC[C@]4(C)[C@H]3C[C@H](O)[C@]12C		89		
COc1cccc(NC(=O)CC[C@@H](C)[C@H]2CC[C@H]3[C@@H]4[C@H](O)C[C@@H]5C[C@H](O)CC[C@]5(C)[C@H]4C[C@H](O)[C@]23C)c1	78	55		

SMILES	IC50 (Clostridioides difficile [1]) [µM]	Activity (Clostridioides difficile [2]) [%]	Ratio IC50 (Clostridioides difficile [3])	IC50 (Clostridioides difficile [4]) [µM]
C[C@H](CCC(=O)NCc1ccccc1)[C@H]1CC[C@H]2[C@@H]3[C@H](O)C[C@@H]4C[C@H](O)CC[C@]4(C)[C@H]3C[C@H](O)[C@]12C		70		
C[C@H](CCC(=O)Nc1ccc(O)cc1)[C@H]1CC[C@H]2[C@@H]3[C@H](O)C[C@@H]4C[C@H](O)CC[C@]4(C)[C@H]3C[C@H](O)[C@]12C	36	20		
C[C@H](CCC(=O)NC1CCCCC1)[C@H]1CC[C@H]2[C@@H]3[C@H](O)C[C@@H]4C[C@H](O)CC[C@]4(C)[C@H]3C[C@H](O)[C@]12C	95.4	47		
C[C@H](CCC(=O)Nc1cccc(F)c1)[C@H]1CC[C@H]2[C@@H]3[C@H](O)C[C@@H]4C[C@H](O)CC[C@]4(C)[C@H]3C[C@H](O)[C@]12C	16	8		
C[C@H](CCC(=O)NC1CC1)[C@H]1CC[C@H]2[C@@H]3[C@H](O)C[C@@H]4C[C@H](O)CC[C@]4(C)[C@H]3C[C@H](O)[C@]12C	25	6		
C[C@H](CCC(=O)Nc1ccc(N)cc1)[C@H]1CC[C@H]2[C@@H]3[C@H](O)C[C@@H]4C[C@H](O)CC[C@]4(C)[C@H]3C[C@H](O)[C@]12C.Cl		82		
C[C@H](CCC(=O)Nc1ccncc1)[C@H]1CC[C@H]2[C@@H]3[C@H](O)C[C@@H]4C[C@H](O)CC[C@]4(C)[C@H]3C[C@H](O)[C@]12C	30.1	17		
C[C@H](CCC(=O)NC1CCCC1)[C@H]1CC[C@H]2[C@@H]3[C@H](O)C[C@@H]4C[C@H](O)CC[C@]4(C)[C@H]3C[C@H](O)[C@]12C	34.1	6		
C[C@H](CCC(=O)NCc1cccnc1)[C@H]1CC[C@H]2[C@@H]3[C@H](O)C[C@@H]4C[C@H](O)CC[C@]4(C)[C@H]3C[C@H](O)[C@]12C		94		
CCOC(=O)c1cccc(NC(=O)CC[C@@H](C)[C@H]2CC[C@H]3[C@@H]4[C@H](O)C[C@@H]5C[C@H](O)CC[C@]5(C)[C@H]4C[C@H](O)[C@]23C)c1		109		
Cc1ccc(F)cc1NC(=O)CC[C@@H](C)[C@H]1CC[C@H]2[C@@H]3[C@H](O)C[C@@H]4C[C@H](O)CC[C@]4(C)[C@H]3C[C@H](O)[C@]12C	14	9		
COc1ccccc1NC(=O)CC[C@@H](C)[C@H]1CC[C@H]2[C@@H]3[C@H](O)C[C@@H]4C[C@H](O)CC[C@]4(C)[C@H]3C[C@H](O)[C@]12C	9.8	8		
CC(C)CNC(=O)CC[C@@H](C)[C@H]1CC[C@H]2[C@@H]3[C@H](O)C[C@@H]4C[C@H](O)CC[C@]4(C)[C@H]3C[C@H](O)[C@]12C	154	62		
CCOC(=O)c1ccc(NC(=O)CC[C@@H](C)[C@H]2CC[C@H]3[C@@H]4[C@H](O)C[C@@H]5C[C@H](O)CC[C@]5(C)[C@H]4C[C@H](O)[C@]23C)cc1		105		
C[C@H](CCC(=O)NCc1ccccc1[N+](=O)[O-])[C@H]1CC[C@H]2[C@@H]3[C@H](O)C[C@@H]4C[C@H](O)CC[C@]4(C)[C@H]3C[C@H](O)[C@]12C	225	113		
COc1ccc(NC(=O)CC[C@@H](C)[C@H]2CC[C@H]3[C@@H]4[C@H](O)C[C@@H]5C[C@H](O)CC[C@]5(C)[C@H]4C[C@H](O)[C@]23C)cc1		79		
C[C@H](CCC(=O)NCc1ccc(Cl)c(Cl)c1)[C@H]1CC[C@H]2[C@@H]3[C@H](O)C[C@@H]4C[C@H](O)CC[C@]4(C)[C@H]3C[C@H](O)[C@]12C		111		
C[C@H](CCC(=O)NCc1ccccn1)[C@H]1CC[C@H]2[C@@H]3[C@H](O)C[C@@H]4C[C@H](O)CC[C@]4(C)[C@H]3C[C@H](O)[C@]12C		93		

Source: ChEMBL document CHEMBL4325828, “The Design, Synthesis, and Characterizations of Spore Germination Inhibitors Effective against an Epidemic Strain of Clostridium difficile” (J Med Chem, 2018)
